Experimental findings from ChEMBL document CHEMBL1124158, “Importance of the N-terminal domain of the type II angiotensin antagonist sarmesin for receptor blockade” (J Med Chem, 1988) are described below.

The species entered for test [1] is Rattus norvegicus. Kind of test: Negative logarithm of the concentration of compound required to reduce the response of EC50 dose of ANG II to the response to half the EC50 dose. The format is functional, organism-based. Particulars: read-out: pA2 (converted). In short, it runs like this: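 Rat isolated uterus: defatted horns from diethylstilbestrol-primed virgin Sprague-Dawley rats (150-250 g), halved, 1 g tension, 3-mL bath of 150 mM NaCl, 5.6 mM KCl, 0.18 mM NaHCO₃, 1.4 mM glucose, pH 7.0, oxygenated. Isotonic contractions to human ANG II. pA2 = −log antagonist concentration lowering the EC50-dose response to that of half the EC50 dose.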

For test [2], the species on record is Rattus norvegicus. Description: Agonistic activity determined by matching the response with an equivalent response to ANG II (human)-evaluated in rat uterus bioassay. Format: functional. In short, it runs like this:
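Uterine horns (defatted) from diethylstilbestrol-primed virgin Sprague-Dawley rats (150-250 g), halved, held under 1 g tension in a 3-mL bath: 150 mM NaCl, 5.6 mM KCl, 0.18 mM NaHCO₃, 1.4 mM glucose, pH 7.0, oxygen-gassed. Isotonic contractions recorded. Agonist activity expressed relative to an equivalent contraction produced by human ANG II.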

As for `CC[C@H](C)[C@H](NC(=O)[C@@H]1CCCN1C(=O)[C@H](Cc1c[nH]cn1)NC(=O)[C@@H](NC(=O)[C@H](Cc1ccc(O)cc1)NC(=O)[C@@H](NC(=O)[C@H](CCCN=C(N)N)NC(=O)CNC)C(C)C)[C@@H](C)CC)C(=O)O`, the Kb in the test filed under Rattus norvegicus [1] is 7.94 nM. The Activity in the test filed under Rattus norvegicus [2] is less than 0.01%.
